# Results as given in ChEMBL document CHEMBL4689842, “EUbOPEN Chemogenomics Library wave 1” (2021).
# System: U2OS
# Assay: Multiplex assay against U2OS
# Assay type: toxicity, cell-based
# Settings: human
# In short: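 Phenotypes for tubulin, mitochondrial mass and membrane permeability are expressed as per cents of healthy-nucleus cells. Cells were stained live at seeding with Hoechst33342, BioTracker Green Microtubule Cytoskeleton Dye, MitoTracker Red and Annexin V Alexa Fluor 680, then imaged after compound addition on a CQ1 microscope at 37°C and 5% CO2. Machine-learning gating in CellPathfinder separated Hoechst high-intensity objects from normal cells, divided normal cells by nuclear state (healthy, pyknosed, fragmented) and divided pyknosed cells into mitotic or apoptotic.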
# [1] = 12 h, 1 µM, compound concentration 1 uM, replicate 1
# [2] = 12 h, 1 µM, compound concentration 1 uM, replicate 2
# [3] = 12 h, 10 µM, compound concentration 10 uM, replicate 1
# [4] = 12 h, 10 µM, compound concentration 10 uM, replicate 2
# [5] = 24 h, 1 µM, compound concentration 1 uM, replicate 1
# [6] = 24 h, 1 µM, compound concentration 1 uM, replicate 2
# [7] = 24 h, 10 µM, compound concentration 10 uM, replicate 1
# [8] = 24 h, 10 µM, compound concentration 10 uM, replicate 2
# [9] = 48 h, 1 µM, compound concentration 1 uM, replicate 1
# [10] = 48 h, 1 µM, compound concentration 1 uM, replicate 2
# [11] = 48 h, 10 µM, compound concentration 10 uM, replicate 1
# [12] = 48 h, 10 µM, compound concentration 10 uM, replicate 2
compound,measurement,setting,value
Cc1cn(-c2cc(NC(=O)c3ccc(C)c(Nc4nccc(-c5cccnc5)n4)c3)cc(C(F)(F)F)c2)cn1 [NILOTINIB],Population Apoptotic (%),[1],46%
same,Population Fragmented Nuclei (%),[1],14%
same,Population Healthy Nuclei (%),[1],69%
same,Population Hoechst High Intensity Objects (%),[1],8%
same,Population Membrane Permeable-Phenotype (%),[1],10%
same,Population Mitochondria Different-Phenotype (%),[1],77%
same,Population Mitotic Cells (%),[1],53%
same,Population Normal (%),[1],91%
same,Population Pyknosed Nuclei (%),[1],16%
same,Population Tubulin-Different-Phenotype (%),[1],94%
same,Total Cell Count,[1],134
same,Population Apoptotic (%),[2],25%
same,Population Fragmented Nuclei (%),[2],1%
same,Population Healthy Nuclei (%),[2],86%
same,Population Membrane Permeable-Phenotype (%),[2],1%
same,Population Mitochondria Different-Phenotype (%),[2],18%
same,Population Mitotic Cells (%),[2],75%
same,Population Pyknosed Nuclei (%),[2],11%
same,Population Tubulin-Different-Phenotype (%),[2],10%
same,Total Cell Count,[2],66
same,Population Apoptotic (%),[3],86%
same,Population Fragmented Nuclei (%),[3],45%
same,Population Healthy Nuclei (%),[3],20%
same,Population Hoechst High Intensity Objects (%),[3],49%
same,Population Membrane Permeable-Phenotype (%),[3],30%
same,Population Mitochondria Different-Phenotype (%),[3],89%
same,Population Mitotic Cells (%),[3],13%
same,Population Normal (%),[3],50%
same,Population Pyknosed Nuclei (%),[3],33%
same,Population Tubulin-Different-Phenotype (%),[3],93%
same,Total Cell Count,[3],185
same,Population Apoptotic (%),[4],33%
same,Population Fragmented Nuclei (%),[4],18%
same,Population Healthy Nuclei (%),[4],72%
same,Population Hoechst High Intensity Objects (%),[4],7%
same,Population Membrane Permeable-Phenotype (%),[4],4%
same,Population Mitochondria Different-Phenotype (%),[4],61%
same,Population Mitotic Cells (%),[4],66%
same,Population Normal (%),[4],92%
same,Population Pyknosed Nuclei (%),[4],9%
same,Population Tubulin-Different-Phenotype (%),[4],63%
same,Total Cell Count,[4],73
same,Population Apoptotic (%),[5],55%
same,Population Fragmented Nuclei (%),[5],12%
same,Population Healthy Nuclei (%),[5],66%
same,Population Hoechst High Intensity Objects (%),[5],6%
same,Population Membrane Permeable-Phenotype (%),[5],14%
same,Population Mitochondria Different-Phenotype (%),[5],73%
same,Population Mitotic Cells (%),[5],44%
same,Population Normal (%),[5],93%
same,Population Pyknosed Nuclei (%),[5],20%
same,Population Tubulin-Different-Phenotype (%),[5],92%
same,Total Cell Count,[5],135
same,Population Apoptotic (%),[6],40%
same,Population Fragmented Nuclei (%),[6],14%
same,Population Healthy Nuclei (%),[6],79%
same,Population Hoechst High Intensity Objects (%),[6],5%
same,Population Membrane Permeable-Phenotype (%),[6],2%
same,Population Mitochondria Different-Phenotype (%),[6],20%
same,Population Mitotic Cells (%),[6],60%
same,Population Normal (%),[6],94%
same,Population Pyknosed Nuclei (%),[6],5%
same,Population Tubulin-Different-Phenotype (%),[6],12%
same,Total Cell Count,[6],67
same,Population Apoptotic (%),[7],85%
same,Population Fragmented Nuclei (%),[7],60%
same,Population Healthy Nuclei (%),[7],16%
same,Population Hoechst High Intensity Objects (%),[7],60%
same,Population Membrane Permeable-Phenotype (%),[7],29%
same,Population Mitochondria Different-Phenotype (%),[7],71%
same,Population Mitotic Cells (%),[7],14%
same,Population Normal (%),[7],39%
same,Population Pyknosed Nuclei (%),[7],23%
same,Population Tubulin-Different-Phenotype (%),[7],78%
same,Total Cell Count,[7],184
same,Population Apoptotic (%),[8],0%
same,Population Fragmented Nuclei (%),[8],12%
same,Population Healthy Nuclei (%),[8],83%
same,Population Hoechst High Intensity Objects (%),[8],2%
same,Population Membrane Permeable-Phenotype (%),[8],1%
same,Population Mitochondria Different-Phenotype (%),[8],42%
same,Population Mitotic Cells (%),[8],100%
same,Population Normal (%),[8],97%
same,Population Pyknosed Nuclei (%),[8],4%
same,Population Tubulin-Different-Phenotype (%),[8],30%
same,Total Cell Count,[8],93
same,Population Apoptotic (%),[9],65%
same,Population Fragmented Nuclei (%),[9],14%
same,Population Healthy Nuclei (%),[9],67%
same,Population Hoechst High Intensity Objects (%),[9],3%
same,Population Membrane Permeable-Phenotype (%),[9],16%
same,Population Mitochondria Different-Phenotype (%),[9],54%
same,Population Mitotic Cells (%),[9],34%
same,Population Normal (%),[9],96%
same,Population Pyknosed Nuclei (%),[9],17%
same,Population Tubulin-Different-Phenotype (%),[9],80%
same,Total Cell Count,[9],127
same,Population Apoptotic (%),[10],25%
same,Population Fragmented Nuclei (%),[10],4%
same,Population Healthy Nuclei (%),[10],92%
same,Population Hoechst High Intensity Objects (%),[10],5%
same,Population Membrane Permeable-Phenotype (%),[10],6%
same,Population Mitochondria Different-Phenotype (%),[10],18%
same,Population Mitotic Cells (%),[10],75%
same,Population Normal (%),[10],94%
same,Population Pyknosed Nuclei (%),[10],3%
same,Population Tubulin-Different-Phenotype (%),[10],24%
same,Total Cell Count,[10],64
same,Population Apoptotic (%),[11],85%
same,Population Fragmented Nuclei (%),[11],69%
same,Population Healthy Nuclei (%),[11],10%
same,Population Hoechst High Intensity Objects (%),[11],61%
same,Population Membrane Permeable-Phenotype (%),[11],24%
same,Population Mitochondria Different-Phenotype (%),[11],33%
same,Population Mitotic Cells (%),[11],15%
same,Population Normal (%),[11],38%
same,Population Pyknosed Nuclei (%),[11],19%
same,Population Tubulin-Different-Phenotype (%),[11],40%
same,Total Cell Count,[11],245
same,Population Apoptotic (%),[12],11%
same,Population Fragmented Nuclei (%),[12],15%
same,Population Healthy Nuclei (%),[12],75%
same,Population Hoechst High Intensity Objects (%),[12],4%
same,Population Membrane Permeable-Phenotype (%),[12],8%
same,Population Mitochondria Different-Phenotype (%),[12],20%
same,Population Mitotic Cells (%),[12],88%
same,Population Normal (%),[12],95%
same,Population Pyknosed Nuclei (%),[12],9%
same,Population Tubulin-Different-Phenotype (%),[12],25%
same,Total Cell Count,[12],132
